The subject of one data set is antiphenamacril mAb. The experiment in a line: ic-ELISA for sensitivity and specificity of the mAb. The format is binding, Balb/c mice. The note with it: for Cross-reactivity: CR = IC50(analyte)/IC50(structural analogue) x 100%; for IC50: ic-ELISA, standards in 10% methanol-PBS. The gist of the method: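 Ic-ELISA with purified mAb (ascites, Protein G column). Phenamacril standards at 0–500 ng/mL (500 to 1.95 in twofold steps) in 10% methanol-PBS; 50 μL standard and 50 μL mAb per well. IC50 taken as sensitivity. Cross-reactivity run with four methoxyacrylate analogues: IC50(analyte)/IC50(analogue) × 100%.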

For data set [1] the following is noted: Jiangxi red soil; cited from earlier work.
The test system of data set [2] is Au@PDA-mAb probe. The experiment in a line: dr-ICGA on wheat flour samples. The data set is classed as binding. As to conditions: n = 5. The essentials:
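Phenamacril-free flour (5 g, confirmed by LC-MS/MS) in 10 mL ultrapure water, vortexed 2 min, spiked with standard to 0.0125–0.20 mg/kg; water-only blank at 0 mg/kg. Residue redissolved in 1 mL 10% methanol-PBS, then diluted 10-fold. 100 μL applied to the strip. Read by eye as −, ± or +, with cut-offs <0.05, 0.05–0.1 and >0.1 mg/kg.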

The conditions of data set [3]: activated sludge; cited from earlier work.
In the next data set the test system is antisera. The experiment in a line: ic-ELISA of antiserum of the immunized mouse. The data set is classed as binding, Balb/c mice. The note with it: phenamacril at 1 μg/mL, mouse used for fusion (titer 80,000).
In data set [4] the test system is Au@PDA-mAb probe. In words: dual-readout immunochromatographic strip. The format is binding. The gist of the method:
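Standards and analogues at 0.63–20 ng/mL in PBS with 10% methanol were applied to the strip sample pad (100 μL). Au@PDA-mAb probe sat on the conjugate pad. T line held phenamacril-OVA plus QDs-OVA; C line held anti-mouse IgG. Colour read by eye as T-line red loss against the C line. Fluorescence read as green T-line intensity under UV.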

Bounds are passed on as bounds.

On to `CO/C=C(/C(=O)OC)c1ccccc1Oc1cc(Oc2ccccc2C#N)ncn1` [Azoxystrobin], for which the Cross-reactivity with antiphenamacril mAb and with antiphenamacril mAb (listed as azoxystrobin) was under 0.35% each time. Further, in the data set on antiphenamacril mAb, the half-inhibitory concentration (IC50) is reported as >5,000 ng/mL.

As for `COc1c(F)c(F)c(C(=O)NCc2ncc(C(F)(F)F)cc2Cl)c(F)c1F` [Fluopimomide], the Cross-reactivity with antiphenamacril mAb and in the data set on antiphenamacril mAb (listed as fluopimomide) was under 0.35% each time. For the same molecule, the 50% inhibitory concentration (IC50) in the data set with antiphenamacril mAb is >5,000 ng/mL.

Take `CCOC(=O)C(C#N)=C(N)c1ccccc1` [Phenamacril, 2-cyano-3-amino-3-phenylacrylic acetate]: in data set [1], the mobility in soil result was “moderately mobile”. The “dr-ICGA visual result (dilute 10 times)” value in the data set on Au@PDA-mAb probe [2] (wheat flour spiked 0.0125 mg/kg) was “−, −, −, −, −,”; in the data set on Au@PDA-mAb probe [2] (wheat flour spiked 0.025 mg/kg), “−, ± , −, ± , −,”; with Au@PDA-mAb probe [2] (wheat flour spiked 0.05 mg/kg) it was “±, ± , ± , ± , ± ,”; in the data set with Au@PDA-mAb probe [2] (wheat flour spiked 0.1 mg/kg) it was “±, + , + , + , + ,”; with Au@PDA-mAb probe [2] (wheat flour spiked 0.2 mg/kg), “+, + , + , + , + ,”. Further, the degradation entry in data set [3] is listed as “degrades slowly”. In the data set on antiphenamacril mAb, this molecule gave a Cross-reactivity of 100%. Besides, in the data set on antiphenamacril mAb, the IC50 turned out to be 17.46 ng/mL. For the same molecule, the inhibition rate result in the data set on antisera is on record as “approximately 70.8%”. Further, the “reaction on the T line of the dual-readout strip” value in the data set on Au@PDA-mAb probe [4] (20 ng/mL loaded, visual and UV readout) is recorded as “strong positive reaction on the T line”. Moreover, the “limit of detection (cutoff value)” value in the data set on Au@PDA-mAb probe [4] (dr-ICGA, colorimetric and fluorescent readout, within 10 min) stood at 5 ng/mL.

As to `CO/C=C(/C(=O)OC)c1ccccc1COc1cccc(C(F)(F)F)n1` [Picoxystrobin], the Cross-reactivity in the data set with antiphenamacril mAb and in the data set with antiphenamacril mAb (listed as picoxystrobin) was under 0.35% throughout. Besides, in the data set on antiphenamacril mAb, the IC50 is listed as >5,000 ng/mL.

With `COC(=O)N(OC)c1ccccc1COc1ccn(-c2ccc(Cl)cc2)n1` [Pyraclostrobin], the Cross-reactivity in the data set with antiphenamacril mAb and in the data set with antiphenamacril mAb (listed as pyraclostrobin) was under 0.35% in each case. In addition, in the data set on antiphenamacril mAb, the IC50 is on record as >5,000 ng/mL.

Values taken from PMC11838921 (Journal of agricultural and food chemistry, 2024).
